From PubChem
In the library only some 0.72% were active in any assay of this set; here they are far more common.
mIAP block: inhibitors of mouse IAP, primary screen, biochemical, luminescence, uHTS. intestinal alkaline phosphatase [Mus musculus]. purified mouse IAP, CDP-Star luminescence, 30 min. inhibition, % at 10 µM. 330,000 compounds, 0.2% hits. AID 2806, 2010;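 active = inhibition of at least 40% at 10 µM in the primary screen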;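 also: plate controls were DMSO with enzyme for no effect and no enzyme wells for full effect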
mIAP activ: activators of mouse IAP, primary screen, biochemical, luminescence, uHTS; 330,000 compounds, 0.24% hits; intestinal alkaline phosphatase [Mus musculus]; AID 2805, 2010; activation factor at 10 µM; muIAP, CDP-Star luminescence, 30 min; hits give high values; 1 = vehicle-only enzyme signal, 0 = enzyme-free wells;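 active = activation factor of at least 2 at 20 µM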
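Assay system: mouse IAP enzyme / Compound: DMSO-dissolved test compounds / Timing: 30 min, room temperature / Measured by: luminescence from enzymatic CDP-Star hydrolysis / Control set: DMSO-only wells, enzyme-free buffer wells as negative control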
bIAP inhibitor: bovine intestinal alkaline phosphatase inhibitors, primary screen, selectivity assay for TNAP inhibitor project, biochemical, bovine IAP, CDP-star luminescence | alkaline phosphatase, intestinal [Bos taurus] | 190,000 tested, under 10 active | AID 1019, 2008 | inhibition, % at 20 µM | purified bovine IAP, 30 min;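 active = over 50% inhibition of intestinal alkaline phosphatase at 20 µM in the single-dose screen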
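Incubation: 30 min reaction at room temperature / Material: purified bovine intestinal alkaline phosphatase (IAP) enzyme / Input: enzyme at 1/65,000,000 dilution / Dosing: 20 µM single dose / Signal: CDP-star luminescence signal / Reagent: CDP-star chemiluminescent phosphatase substrate, 30 µM final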
hIAP activ: human IAP activators, primary screen, biochemical, luminescence, uHTS; purified human IAP, CDP-Star luminescence, 30 min; hits give high values; 1 = vehicle-only enzyme, 0 = enzyme-free background; 330,000 compounds, 0.16% hits; AID 2524, 2010; activation factor at 10 µM;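 active = activation factor of the enzyme at least 2-fold when tested at 20 µM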
Target sequence (P09923 whole entry, looked up): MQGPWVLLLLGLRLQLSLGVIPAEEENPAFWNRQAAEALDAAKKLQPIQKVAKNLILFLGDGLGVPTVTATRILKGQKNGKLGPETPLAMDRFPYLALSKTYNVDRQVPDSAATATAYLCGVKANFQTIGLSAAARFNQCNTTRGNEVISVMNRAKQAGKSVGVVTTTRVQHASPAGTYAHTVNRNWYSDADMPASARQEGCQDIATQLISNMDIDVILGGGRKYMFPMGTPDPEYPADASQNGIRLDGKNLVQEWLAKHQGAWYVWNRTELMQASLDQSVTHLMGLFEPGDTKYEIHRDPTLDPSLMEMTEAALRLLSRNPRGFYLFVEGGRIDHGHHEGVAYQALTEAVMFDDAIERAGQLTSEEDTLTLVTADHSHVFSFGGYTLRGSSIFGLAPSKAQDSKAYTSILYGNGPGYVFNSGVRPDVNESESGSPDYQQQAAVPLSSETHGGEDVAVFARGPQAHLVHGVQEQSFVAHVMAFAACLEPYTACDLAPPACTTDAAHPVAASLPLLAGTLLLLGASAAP
bIAP act: bovine intestinal alkaline phosphatase activators, primary screen, biochemical, bovine IAP, CDP-star luminescence | alkaline phosphatase, intestinal [Bos taurus] | 200,000 compounds, 0.17% hits | purified bovine IAP, 30 min; hits give high values; fold of DMSO-control signal, blank-subtracted | activation factor at 20 µM;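 active = activation factor of 2 or more at 20 µM, a signal rise over negative controls twice the positive control's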
hIAP inh: human IAP inhibitors, primary screen, biochemical, luminescence, uHTS; Intestinal-type alkaline phosphatase (Homo sapiens), P09923; purified IAP, CDP-Star luminescence, 30 min; inhibition, % at 10 µM; 330,000 compounds, 0.12% hits; AID 2544, 2010;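 active = inhibition reaching a set limit with compound at 10 µM in the primary screen, cut at about 35% in these data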;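 also: plate controls were DMSO wells with enzyme for no effect and no-enzyme buffer wells for full effect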
hIAP act confirm: human IAP activators, confirmation, biochemical, luminescence, single concentration, uHTS hits; activation (%Activity, negative = activation), % at 8.3 µM; 880 compounds, 10% hits; shares compounds with hIAP activ; purified IAP, CDP-Star luminescence, 30 min; hits give low values; AID 434926, 2010;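 active = at least twofold enzyme activation in any of six single-dose repeats, which the averaged readout prints as negative percent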
An asterisk follows results filed as active; nt = not tested or not shown.

SMILES	mIAP block	mIAP activ	bIAP inhibitor	hIAP activ	bIAP act	hIAP inh	hIAP act confirm
Cc1ccc(-c2cc(C(=O)N/N=C/c3ccccc3O)n[nH]2)o1	16	0.84	nt	3.1*	nt	-214	39
CCOC(=O)C1Nc2ccc(C(=O)O)cc2C2C=CCC12 (centres undefined)	14	0.86	nt	1.1	nt	-6	nt
O=C(O)CCn1nnc(-c2cccs2)n1	-4	1	0	2*	1	-103	0
COc1cc(/C=C2\SC(=S)N(NC(=O)c3cccnc3)C2=O)ccc1O	35	0.65	nt	0.7	nt	30	nt
Cn1nc(C(=O)NNC(=O)c2ccc(Cl)c(S(N)(=O)=O)c2)c2ccccc2c1=O	33	0.67	nt	2.1*	nt	-105	2
CCOc1cc(/C=C2\SC(=S)N(N3CCOCC3)C2=O)ccc1O	38	0.62	nt	0.61	nt	39*	-33
CCOc1cc(/C=C2/C(=O)ON=C2C)cc(Br)c1O	5	0.95	nt	0.61	nt	38*	9
Cc1noc(C)c1NC(=O)N(C)C[C@H]1Oc2ccc(NC(=O)NC(C)C)cc2C(=O)N([C@H](C)CO)C[C@H]1C	-22	1.2	nt	0.98	nt	2	nt
CCCCn1c(N)c(N(CC)C(=O)c2cccc(OCc3ccccc3)c2)c(=O)[nH]c1=O	4	0.96	nt	1.1	nt	-14	nt
Cc1ccc2nc(CCc3nc4ccc(C)cc4[nH]3)[nH]c2c1	-6	1.1	nt	2.3*	nt	-133	-5
COc1ccc(N2C(=O)N3[C@H](c4cccc(C)c4)[C@@H]4C(=O)N(Cc5ccccc5)C(=O)[C@@H]4[C@]3(Cc3ccccc3)C2=O)cc1	-6	1.1	nt	1.2	nt	-18	nt
CN(C)c1ccc(-c2nc3ccccc3n2C)cc1	4	0.96	7	0.86	0.9	14	nt
CCCn1c(C(O)c2ccc(C)cc2)nc2ccccc21 (centres undefined)	8	0.92	nt	1.2	nt	-21	nt
CCOC(=O)C(=O)N/N=C(/c1ccccc1)c1ccc(OC)cc1	-3	1	nt	0.63	nt	37*	-47
Cc1ccc(NC(=S)NC(=O)C2CCCCC2)c(Br)c1	10	0.9	nt	0.98	nt	2	nt
COc1cc(/C=C2/CC/C(=C/c3ccc(O)c(OC)c3)C2=O)ccc1O	36	0.64	nt	0.9	nt	10	nt
Cc1cccc(C)c1NC(=S)Nc1ccc(F)cc1	-1	1	0	1.1	1	-14	nt
c1ccc2[nH]c(CSc3nnc(-c4ccncc4)o3)nc2c1	14	0.86	-36	0.99	1.4	1	nt
Cn1cccc1C(=O)NC(=O)CSc1nc2ccccc2s1	-1	1	11	2.1*	0.9	-107	1
COc1ccc(NC(=O)/C(C#N)=C\c2cc(C)n(-c3ccc4c(c3)OCO4)c2C)cc1	14	0.86	9	2.1*	0.9	-108	-56
Nc1nc2ccc(Cc3ccncc3)cc2s1	7	0.93	nt	0.92	nt	8	nt
Cn1c(C(=O)N2CCCC(C(=O)NCc3cccs3)C2)cc2sccc21 (centres undefined)	4	0.96	5	0.62	1	38*	-50
Cc1nc2ccccc2c2oc(C(=O)NCCCN3CC(C)CC(C)C3)cc12 (centres undefined)	-10	1.1	nt	1.1	nt	-5	nt
CCCCNC(=S)NNC(=O)c1ccco1	13	0.87	8	0.56	0.9	44*	9
Cn1c(=O)c2c(n(Cc3ccccc3)c1=O)NC(=O)C2CC(=O)O (centres undefined)	2	0.98	2	1.1	1	-6	nt
Cc1ccc2oc(C(=O)Nc3nnc(C)s3)c(C)c2c1	-4	1	5	0.95	1	5	nt
